Data published in ChEMBL document CHEMBL1142519, “Synthesis and antiprotozoal activity of cationic 2-phenylbenzofurans” (J Med Chem, 2008).
The source made the active and inactive calls. The calls are words filed in the database; no cut-off is given here.

How the values were obtained:
Plasmodium falciparum = test: Antiplasmodial activity against chloroquine-resistant Plasmodium falciparum K1; assay type: functional, organism-based
Procedure, shortened: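 In vitro IC50 against chloroquine-resistant P. falciparum K1, reported as the average of duplicate determinations.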

[1] = test system: Trypanosoma brucei rhodesiense; test: Antitrypanosomal activity against Trypanosoma brucei rhodesiense STIB 900 infected acute mouse model assessed as survival time at 10 mg/kg, ip; assay type: functional; conditions: route intraperitoneal
Procedure, shortened: (§1)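 STIB900 acute mouse model of T. b. rhodesiense infection, with intraperitoneal dosing. Read-out is the average days of survival of treated mice. Cures are counted as mice that survive and stay parasite-free for 60 days.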

[2] = test system: Trypanosoma brucei rhodesiense; test: Antitrypanosomal activity against Trypanosoma brucei rhodesiense STIB 900 infected acute mouse model assessed as cured mouse at 5 mg/kg, ip daily for 4 days; assay type: functional, organism-based; parameters: dose 5 mg/kg
Procedure, shortened: (§2)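 STIB900 acute mouse model of trypanosomiasis with intraperitoneal dosing. The regimens were daily for 4 days at 20, 5 or 1 mg/kg, or a single 10 mg/kg dose. A cure is a mouse that survives and is parasite-free for 60 days. Average days of survival are also recorded.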

[3] = Selectivity index, ratio of IC50 for rat L6 cells to IC50 for Leishmania donovani MHOM/SD/62/1S-CL2D; assay type: toxicity, cell-based; conditions: read-out: Ratio IC50
Procedure, shortened: (§3)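 Ratio of the L6 rat myoblast cytotoxicity IC50 to the IC50 against the parasite named in the line. Each IC50 is the average of duplicate determinations.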

Leishmania donovani = test: Antileishmanial activity against Leishmania donovani MHOM/SD/62/1S-CL2D axenic amastigotes; assay type: functional, organism-based
Procedure, shortened: (§4)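 IC50 values in µM, each the average of duplicate determinations. Parasites were T. b. rhodesiense STIB900 and axenic amastigotes of L. donovani MHOM/SD/62/1S-CL2D. Cytotoxicity was run on rat L6 myoblast cells.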

[4] = Selectivity index, ratio of IC50 for rat L6 cells to IC50 for chloroquine-resistant Plasmodium falciparum K1; assay type: toxicity, cell-based; conditions: read-out: Ratio IC50; procedure, shortened: as §3
[5] = test system: Trypanosoma brucei rhodesiense; test: Antitrypanosomal activity against Trypanosoma brucei rhodesiense STIB 900 bloodstream trypomastigotes; assay type: functional, organism-based; procedure, shortened: as §4
[6] = Selectivity index, ratio of IC50 for rat L6 cells to IC50 for Trypanosoma brucei rhodesiense STIB 900; assay type: toxicity, cell-based; conditions: read-out: Ratio IC50; procedure, shortened: as §3
L6 = test: Cytotoxicity against rat L6 cells; assay type: cell-based; procedure, shortened: as §4
[7] = test system: Trypanosoma brucei rhodesiense; test: Antitrypanosomal activity against Trypanosoma brucei rhodesiense STIB 900 infected acute mouse model assessed as cured mouse at 1 mg/kg, ip daily for 4 days; assay type: functional, organism-based; parameters: dose 1 mg/kg; procedure, shortened: as §2
[8] = test system: Trypanosoma brucei rhodesiense; test: Antitrypanosomal activity against Trypanosoma brucei rhodesiense STIB 900 infected acute mouse model assessed as survival time at 1 mg/kg, ip administered daily for 4 days; assay type: functional; conditions: route intraperitoneal; procedure, shortened: as §1
[9] = test system: Trypanosoma brucei rhodesiense; test: Antitrypanosomal activity against Trypanosoma brucei rhodesiense STIB 900 infected acute mouse model assessed as survival time at 5 mg/kg, ip administered daily for 4 days; assay type: functional; conditions: route intraperitoneal; procedure, shortened: as §1
[10] = test system: Trypanosoma brucei rhodesiense; test: Antitrypanosomal activity against Trypanosoma brucei rhodesiense STIB 900 infected acute mouse model assessed as cured mouse at 10 mg/kg, ip; assay type: functional, organism-based; parameters: dose 10 mg/kg; procedure, shortened: as §2
[11] = test system: Trypanosoma brucei rhodesiense; test: Antitrypanosomal activity against Trypanosoma brucei rhodesiense STIB 900 infected acute mouse model assessed as survival time at 20 mg/kg, ip administered daily for 4 days; assay type: functional; conditions: route intraperitoneal; procedure, shortened: as §1
[12] = test system: Trypanosoma brucei rhodesiense; test: Antitrypanosomal activity against Trypanosoma brucei rhodesiense STIB 900 infected acute mouse model assessed as cured mouse at 20 mg/kg, ip daily for 4 days; assay type: functional, organism-based; parameters: dose 20 mg/kg; procedure, shortened: as §2
[13] = test system: Trypanosoma brucei rhodesiense; test: Antitrypanosomal activity against Trypanosoma brucei rhodesiense STIB 900 infected acute mouse model assessed as cured mouse at 2 mg/kg, ip daily for 4 days; assay type: functional, organism-based; parameters: dose 2 mg/kg
[14] = test system: Trypanosoma brucei rhodesiense; test: Antitrypanosomal activity against Trypanosoma brucei rhodesiense STIB 900 infected acute mouse model assessed as survival time at 2 mg/kg, ip administered daily for 4 days; assay type: functional; conditions: route intraperitoneal
[15] = test system: Trypanosoma brucei rhodesiense; test: Antitrypanosomal activity against Trypanosoma brucei rhodesiense STIB 900 infected acute mouse model assessed as cured mouse at 8 mg/kg, ip daily for 4 days; assay type: functional, organism-based; parameters: dose 8 mg/kg
[16] = test system: Trypanosoma brucei rhodesiense; test: Antitrypanosomal activity against Trypanosoma brucei rhodesiense STIB 900 infected acute mouse model assessed as survival time at 8 mg/kg, ip administered daily for 4 days; assay type: functional; conditions: route intraperitoneal

SMILES	IC50 (Plasmodium falciparum)	Survival [1]	Activity [2]	selectivity ratio [3]	IC50 (Leishmania donovani)	selectivity ratio [4]	IC50 [5]	selectivity ratio [6]	IC50 (L6)	Activity [7]	Survival [8]	Survival [9]	Activity [10]	Survival [11]	Activity [12]	Activity [13]	Survival [14]	Activity [15]	Survival [16]
CC(C)NC(=N)c1ccc(-c2cc3cc(C(=N)NC(C)C)cc(O)c3o2)c(O)c1	310 nM	>50.7 days	Active	> 4	46000 nM	> 577	23 nM	> 7780	> 179000 nM	inactive	26.3 days	>60 days	–	–	–	–	–	–	–
CC(C)NC(=N)c1ccc(-c2cc3cc(C(=N)NC(C)C)ccc3o2)cc1	73 nM	–	–	> 125	1600 nM	> 2710	125 nM	> 1580	> 198000 nM	inactive	15.3 days	>53 days	inactive	–	–	–	–	–	–
N=C(N)c1ccc(-c2cc3cc(C(=N)N)cc(O)c3o2)cc1	47 nM	>43 days	Active	35	5300 nM	3920	3 nM	61300	184000 nM	–	>30.8 days	>60 days	–	–	–	–	–	–	–
N=C(N)c1ccc(-c2cc3ccc(C(=N)N)cc3[nH]2)cc1 [DAPI]	3 nM	–	inactive	–	–	287	17 nM	51	860 nM	–	–	>40.8 days	–	>60 days	Active	–	–	–	–
COc1cc(C2=NCCN2)cc2cc(-c3ccc(C4=NCCN4)cc3)oc12	32 nM	–	–	5	4500 nM	622	124 nM	160	19900 nM	–	–	–	–	11.5 days	inactive	–	–	–	–
Oc1cc(C2=NCCN2)ccc1-c1cc2cc(C3=NCCN3)ccc2o1	6 nM	23.5 days	–	26	5800 nM	25000	8 nM	18800	150000 nM	inactive	20 days	>60 days	inactive	–	–	–	–	–	–
N=C(N)c1ccc(-c2cc3ccc(C(=N)N)cc3o2)cc1	3 nM	>39.5 days	Active	0.3	3100 nM	267	7 nM	114	800 nM	inactive	26.5 days	>60 days	–	–	–	–	–	–	–
N=C(N)c1ccc(-c2cc3cc(C(=N)N)ccc3o2)c(O)c1	4 nM	>55.3 days	–	19	1800 nM	8320	2 nM	16600	33300 nM	inactive	34.8 days	>54.5 days	–	–	–	–	–	–	–
CC(C)NC(=N)c1ccc(-c2cc3ccc(C(=N)NC(C)C)cc3o2)c(O)c1	597 nM	>51.8 days	–	> 5	39000 nM	> 307	9 nM	> 20300	> 183000 nM	–	>46.5 days	>55.5 days	–	–	–	–	–	–	–
COc1cc(C(=N)N)cc2cc(-c3ccc(C(=N)N)cc3)oc12	6 nM	>44 days	Active	10	3000 nM	5120	6 nM	5120	30700 nM	inactive	27.3 days	>60 days	–	–	–	–	–	–	–
COc1cc(C2=NCCN2)ccc1-c1cc2ccc(C3=NCCN3)cc2o1	77 nM	–	inactive	< 0.04	> 100000 nM	57	49 nM	90	4400 nM	–	–	7 days	–	–	–	–	–	–	–
CC(C)NC(=N)c1ccc(-c2cc3cc(C(=N)NC(C)C)ccc3o2)c(O)c1	28 nM	26.8 days	–	> 101	1800 nM	> 6540	21 nM	> 8710	> 183000 nM	inactive	18.5 days	>50.5 days	inactive	–	–	–	–	–	–
COc1ccc(C2=NCCN2)cc1-c1cc2cc(C3=NCCN3)ccc2o1	65 nM	–	inactive	< 0.6	> 50000 nM	474	27 nM	1140	30800 nM	–	–	8.5 days	–	–	–	–	–	–	–
CC(C)NC(=N)c1ccc(-c2cc3cc(C(=N)NC(C)C)cc(O)c3o2)cc1	56 nM	>36.3 days	Active	> 9	20000 nM	> 3300	28 nM	> 6610	> 185000 nM	inactive	>19.8 days	>60 days	–	–	–	–	–	–	–
Nc1nc(N)nc(Nc2ccc([As]3SCC(CO)S3)cc2)n1 (centres undefined) [MELARSOPROL]	–	–	–	–	–	–	–	–	–	Active	>51.5 days	–	–	–	–	Active	>60 days	Active	>60 days
N=C(N)c1ccc(-c2cc3cc(C(=N)N)cc(O)c3o2)c(O)c1	61 nM	>49.5 days	–	0.2	14000 nM	34	18 nM	117	2100 nM	–	>33.5 days	>56.8 days	–	–	–	–	–	–	–
Oc1cc(C2=NCCN2)cc2cc(-c3ccc(C4=NCCN4)cc3)oc12	22 nM	>51.3 days	–	> 27	7400 nM	> 9230	4 nM	> 50800	> 203000 nM	–	>39 days	>49.8 days	–	–	–	–	–	–	–
N=C(N)c1ccc(O)c(-c2cc3cc(C(=N)N)ccc3o2)c1	793 nM	>51.5 days	Active	> 11	20000 nM	> 274	5 nM	> 43400	> 217000 nM	inactive	26 days	>60 days	–	–	–	–	–	–	–
